Reference: ChEMBL document CHEMBL1139368, “Pt(II) complexes of a combretastatin A-4 analogous chalcone: effects of conjugation on cytotoxicity, tumor specificity, and long-term tumor growth suppression” (J Med Chem, 2009)
Calls of active or inactive are those of the source. The rule behind the calls is not given here.

How the values were obtained:
[1] = Cytotoxicity against human H12.1 cells after 96 hrs by SRB assay; assay type: functional, cell-based
Summary of the method: (§1)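 Monolayer cultures in RPMI 1640 with 10% heat-inactivated FBS and streptomycin/penicillin, 37 °C, 5% CO₂. Cells seeded day 0 at densities giving exponential growth, exposed day 1 to 0.001–10 μM, SRB read day 5 (96 h exposure); surviving cells as percentage of untreated controls, IC₅₀ taken from dose–response curves. Three independent experiments for some compounds, two for others.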

[2] = Cytotoxicity against human 2102EP cells after 96 hrs by SRB assay; assay type: functional, cell-based; summary of the method: as §1
[3] = Cytotoxicity against human 1411HP cells after 96 hrs by SRB assay; assay type: functional, cell-based; summary of the method: as §1
HCT-8 = assay: Cytotoxicity against human HCT8 cells after 96 hrs by SRB assay; assay type: functional, cell-based; settings: HCT-8, 96 h; summary of the method: as §1
HCT-116 = assay: Cytotoxicity against human HCT116 cells after 96 hrs by SRB assay; assay type: functional, cell-based; settings: HCT-116, 96 h; summary of the method: as §1
HT-29 = assay: Cytotoxicity against human HT-29 cells after 96 hrs by SRB assay; assay type: functional, cell-based; settings: HT-29, 96 h; summary of the method: as §1
DLD-1 [4] = assay: Cytotoxicity against human DLD1 cells after 96 hrs by SRB assay; assay type: functional, cell-based; settings: DLD-1, 96 h; summary of the method: as §1
SW480 = assay: Cytotoxicity against human SW480 cells after 96 hrs by SRB assay; assay type: functional, cell-based; settings: SW480, 96 h; summary of the method: as §1
A549 = assay: Cytotoxicity against human A549 cells after 96 hrs by SRB assay; assay type: functional, cell-based; settings: A549, 96 h; summary of the method: as §1
A-427 = assay: Cytotoxicity against human A427 cells after 96 hrs by SRB assay; assay type: functional, cell-based; settings: A-427, 96 h; summary of the method: as §1
[5] = Cytotoxicity against human NCI-H322 cells after 96 hrs by SRB assay; assay type: functional, cell-based; settings: NCI-H322, 96 h; summary of the method: as §1
NCI-H358 = assay: Cytotoxicity against human NCI-H358 cells after 96 hrs by SRB assay; assay type: functional, cell-based; settings: NCI-H358, 96 h; summary of the method: as §1
FaDu = assay: Cytotoxicity against human FADU cells after 96 hrs by SRB assay; assay type: functional, cell-based; summary of the method: as §1
[6] = Cytotoxicity against human A253 cells after 96 hrs by SRB assay; assay type: functional, cell-based; settings: A253, 96 h; summary of the method: as §1
A-431 [7] = assay: Cytotoxicity against human A431 cells after 96 hrs by SRB assay; assay type: functional, cell-based; settings: A-431, 96 h; summary of the method: as §1
MCF7 = assay: Cytotoxicity against human MCF7 cells after 96 hrs by SRB assay; assay type: functional, cell-based; settings: MCF7, 96 h; summary of the method: as §1
BT-474 = assay: Cytotoxicity against human BT474 cells after 96 hrs by SRB assay; assay type: functional, cell-based; settings: BT-474, 96 h; summary of the method: as §1
A2780 [8] = assay: Cytotoxicity against human A2780 cells after 96 hrs by SRB assay; assay type: functional, cell-based; settings: A2780, 96 h; summary of the method: as §1
[9] = Cytotoxicity against human 518A2 cells after 96 hrs by SRB assay; assay type: functional, cell-based; settings: 518A2, 96 h; summary of the method: as §1
8505C = assay: Cytotoxicity against human 8505C cells after 96 hrs by SRB assay; assay type: functional, cell-based; summary of the method: as §1
SW-1736 = assay: Cytotoxicity against human SW1736 cells after 96 hrs by SRB assay; assay type: functional, cell-based; settings: SW-1736, 96 h; summary of the method: as §1
A253 cell line = assay: Suppression of regrowth in human A253 cells at 10 nM treated for 96 hrs and measured over 10 days by SRB assay; assay type: functional, cell-based
Summary of the method: (§2)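 SRB regrowth test: cells exposed 96 h to serial dilutions, chosen around IC₉₀, then fixed at once (day 0) or washed drug-free and grown in fresh medium for 2, 4, 6 or 10 days before SRB staining. Three independent experiments.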

A-431 [10] = assay: Suppression of regrowth in human A431 cells at 10 nM treated for 96 hrs and measured over 10 days by SRB assay; assay type: functional, cell-based; summary of the method: as §2
A2780 [11] = assay: Suppression of regrowth in human A2780 cells at 10 nM treated for 96 hrs and measured over 10 days by SRB assay; assay type: functional, cell-based; summary of the method: as §2
HL-60 [12] = assay: Induction of apoptosis in human HL60 cells at 10 uM after 15 hrs by TUNEL assay; assay type: functional
Summary of the method: (§3)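 TUNEL with fluorescein-tagged nucleotides labelling 3'-OH DNA ends, on HL-60 and 518A2 cells exposed to 10 μM for 15 h. Apoptotic cells were counted as green fluorescent spots under fluorescence microscopy and related to total cell number.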

518A2 [13] = assay: Induction of apoptosis in human 518A2 cells at 10 uM after 15 hrs by TUNEL assay; assay type: functional; summary of the method: as §3
HL-60 [14] = assay: Induction of apoptosis in human HL60 cells assessed as processing of procaspase 9 to activated caspase 9 at 10 uM by Western blotting; assay type: functional, cell-based; settings: TDE = time-dependent effect
Summary of the method: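 HL-60 cells at 0.5 × 10⁶/mL, exposed to 10 μM (in 1% DMF/99% PBS) at 37 °C, sampled at 0, 3, 7, 24 and 30 h. Lysed in Tris/NaCl/Triton X-100 buffer pH 7.4, 60 μg protein on 12% SDS–PAGE, PVDF blot, anti-caspase-9 1:10,000, HRP secondary, chemiluminescence. Procaspase-9 (~46 kDa) and cleaved form (~35 kDa) followed.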

518A2 [15] = assay: Induction of apoptosis in human 518A2 cells assessed as increase in cleaved/activated form of caspase 3 at 1 uM after 24 hrs by Western blot analysis; assay type: functional, cell-based
Summary of the method: (§4)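 Cells treated 24 h at 1 μM, then rinsed in PBS and lysed in RIPA buffer with protease inhibitors. 40 μg protein per lane on SDS–PAGE, blotted to nitrocellulose, blocked in 5% milk/PBST, probed 2 h with mouse monoclonals against caspase-3, PARP and actin (loading control). HRP secondary, ECL detection, compared with untreated control.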

518A2 [16] = assay: Induction of apoptosis in human 518A2 cells assessed as PARP cleavage at 1 uM after 24 hrs by Western blot analysis; assay type: functional, cell-based; summary of the method: as §4
DLD-1 [17] = assay: Induction of apoptosis in human DLD1 cells assessed as increase in cleaved/activated form of caspase 3 at 1 uM after 24 hrs by Western blot analysis; assay type: functional, cell-based; summary of the method: as §4
DLD-1 [18] = assay: Induction of apoptosis in human DLD1 cells assessed as PARP cleavage at 1 uM after 24 hrs by Western blot analysis; assay type: functional, cell-based; summary of the method: as §4
[19] = Induction of apoptosis in human WW070327 cells assessed as increase in cleaved/activated form of caspase 3 at 1 uM after 24 hrs by Western blot analysis; assay type: cell-based; settings: ww070327, 24 h; summary of the method: as §4
[20] = Induction of apoptosis in human WW070327 cells assessed as PARP cleavage at 1 uM after 24 hrs by Western blot analysis; assay type: cell-based; settings: ww070327, 24 h; summary of the method: as §4
A2780 [21] = assay: Induction of apoptosis in human A2780 cells assessed as increase in cleaved/activated form of caspase 3 at 1 uM after 24 hrs by Western blot analysis; assay type: functional, cell-based; summary of the method: as §4
A2780 [22] = assay: Induction of apoptosis in human A2780 cells assessed as PARP cleavage at 1 uM after 24 hrs by Western blot analysis; assay type: functional, cell-based; summary of the method: as §4
[23] = Inhibition of tubulin polymerization at 3 uM; settings: TDE = time-dependent effect
Summary of the method: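 Commercial fluorescence-based tubulin polymerization kit, run as the manufacturer directs, compounds at 3 μM. Polymerization followed as RFU at excitation 360 nm, emission 465 nm. Three independent experiments.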

## COc1ccc(/C=C/C(=O)c2cc(OC)c(OC)c(OC)c2)cc1O
[1]
  IC50: 33.6 nM
[2]
  IC50: 31.4 nM
[3]
  IC50: 142 nM
HCT-8
  IC50: 56 nM
HCT-116
  IC50: 25.1 nM
HT-29
  IC50: 2600 nM
DLD-1 [4]
  IC50: 32.3 nM
SW480
  IC50: 102 nM
A549
  IC50: 67.5 nM
A-427
  IC50: 51.2 nM
[5]
  IC50: 39 nM
NCI-H358
  IC50: 17.1 nM
FaDu
  IC50: 41 nM
[6]
  IC50: 22.8 nM
A-431 [7]
  IC50: 15 nM
MCF7
  IC50: 22.3 nM
BT-474
  IC50: 193 nM
A2780 [8]
  IC50: 15.6 nM
[9]
  IC50: 33.6 nM
8505C
  IC50: 49.7 nM
SW-1736
  IC50: 27.5 nM
A253 cell line
  Activity: Active
A-431 [10]
  Activity: Active
A2780 [11]
  Activity: Active
HL-60 [12]
  Activity: 40%
518A2 [13]
  Activity: 50%
HL-60 [14]
  Activity: tde
518A2 [15]
  Activity: Active
518A2 [16]
  Activity: Active
DLD-1 [17]
  Activity: Active
DLD-1 [18]
  Activity: Active
[19]
  Activity: Not Active
[20]
  Activity: Not Active
A2780 [21]
  Activity: Active
A2780 [22]
  Activity: Active
[23]
  Activity: tde
